The values that follow come from paper PMC8686831 (Molecular pharmaceutics, 2021).

Data set [1] deals with HCT116 p53^−/− subcutaneous xenograft tumors. The experiment in a line: Survival study in subcutaneous xenograft mice. It is filed as in vivo, athymic nude mice. An outline of the steps:
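Nude mice carried s.c. HCT116 p53+/+ or p53−/− xenografts (10^6 cells, 1:1 media/matrigel). At a mean tumor volume of 100 ± 10 mm3 they were randomized. Dosing was i.v. every 3–4 days for 5 cycles: approximately 74 MBq test compound in 100 μL 30% PEG300 vehicle, or vehicle alone. The p53−/− study added a stable-iodine analogue cohort (approx. 80 μg/kg). Weights were taken daily. Endpoints: distress, significant weight loss, tumor >800 mm3, or ulceration >5 mm.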

For data set [2], the system named is healthy athymic nude mice. The experiment in a line: ^127I-PARPi toxicity study in healthy mice. It is filed as in vivo. The settings on record: 2.05 mg/kg intravenously.

Take `O=C(c1cccc([127I])c1)N1CCN(C(=O)c2cc(Cc3n[nH]c(=O)c4ccccc34)ccc2F)CC1` [^127I-PARPi]: in data set [1], the “Effect on overall / median survival compared to vehicle” value was “No significant increase in median survival” and the “Improvement of median survival compared to vehicle control group” value is recorded as “+26%”. Also, the “Median survival (weeks)” value in data set [1] (i.v., ^123I-MAPi 74 MBq or ^127I-PARPi approx. 80 μg/kg, every 3–4 days, 5 cycles) came to 3.071 weeks. Also, in data set [2] (healthy mice), the “Toxicity (immunohistochemical and blood chemistry analysis)” value is listed as “no toxicity was observed”. Also, the “Markers associated with liver toxicity (ALP, ALT, AST)” value in data set [2] (vs. vehicle) is “no significant variation compared to vehicle cohorts”.
